A short description of data set [1]: Single-pass intestinal perfusion. The format is in vivo, Wistar rats. The gist of the method:
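Male Wistar germ-free and age-matched SPF rats (6-week-old, 250–300 g), n = 6 per group. Fasted 12 h with free water, anaesthetised with intramuscular ketamine-xylazine (80 mg/kg and 20 mg/kg), kept on a heated surface at 37 ± 1 °C. Intestine perfused single-pass in situ for 2 h, sampled at 15-min intervals, and Peff determined. Perfused and unperfused segments were collected for microbiological detection.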

Data set [2] can be described thus: SPIP in GF rats mono-colonized with BTWT/BFWT or BTΔSPT/BFΔSPT. The format is in vivo, Wistar rats. As to conditions: for Peff plateau: SPIP 30 mg/L NAC. Put shortly:
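Germ-free Wistar rats (6-week-old) fed a fat-free diet (0% kcal fat, 76% carbohydrate, 24% protein) containing only PAA for 12 weeks. Wild-type or SPT-deleted Bacteroides strains, grown anaerobically at 37 °C in BHI with […] cysteine and resuspended in oxygen-free PBS, then given with the diet (10⁸ CFU/μL of PBS per rat, three times weekly) for 8 weeks. In situ single-pass perfusion and Peff determination followed.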

For data set [3] the following is noted: cited from earlier work.
For data set [4] the following is noted: cited from earlier work. The source holds these as a separate data set.

The values that follow come from article PMC12089494 (Nature Communications, 2025).

A word on the aqueous solubility: it is how much of the substance goes into solution per volume.

Structures are written as SMILES. In brackets after ≈: the same amount, converted by molar mass. Like-named read-outs stand apart in the source and are kept apart here.

For `CC(=O)N[C@@H](CS)C(=O)O` [NAC, N-Acetylcysteine], the Peff plateau in data set [1] (GF rats, SPIP) was 1.446 × 10^–4 cm/s; in data set [2] (GF^BFΔSPT rats), 1.417 × 10^–4 cm/s; in data set [2] (GF^BTΔSPT rats), 1.216 × 10^–4 cm/s. In data set [1] (GF vs SPF rats), the “Peff increase in GF rats than SPF controls” value was “two-fold increase”. The “Peff increase than GF^BTWT and GF^BFWT littermates” value in data set [2] (GF^BTΔSPT and GF^BFΔSPT rats vs wild-type colonized) was “approximately with the two-fold increase”. For the same compound, in data set [3] (different populations), the “within-study coefficients of variability (CVs)” value is recorded as 35-45%. For the same compound, in data set [3] (oral dose of NAC 400 mg, reduced form), the tmax is recorded as 30 min. For the same compound, the “Bio-availability, reduced form” value in data set [3] (oral dose of NAC 400 mg) was 4.0%. Besides, the “Bio-availability, total drug” value in data set [3] (oral dose of NAC 400 mg) was 9.1%. The “Cmax of the reduced form” value in data set [3] (oral dose of NAC 400 mg) was 3470 ng/mL. The aqueous solubility in data set [4] and in data set [4] (pH 7.4) was 163.9 mg/mL (≈ 1000 mM) in each case.
